Rows were chosen to be rich in hits. Some 1.8% of all compounds tested hit in one or more screens of this group.
SUMO1-SIM PPI = alters human SUMO1 binding to SIM partners. P63165. inhibition, % at 20 µM. SUMO1 binding to a labelled peptide, TR-FRET, 1 h. 360,000 tested, 0.33% active; in the data active = inhibition above about 37%
STEP block = blocks human striatal-enriched tyrosine phosphatase; P54829; recombinant STEP, OMFP fluorogenic substrate, fluorescence; inhibition, % at 20 µM; 360,000 tested, 0.25% active;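 active = inhibition at 20 µM, scaled per plate between control wells, above about 37%, limit read from the data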;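 note: 0% = DMSO with enzyme and substrate and 100% = substrate only without enzyme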
Target sequence (P54829 whole entry, looked up): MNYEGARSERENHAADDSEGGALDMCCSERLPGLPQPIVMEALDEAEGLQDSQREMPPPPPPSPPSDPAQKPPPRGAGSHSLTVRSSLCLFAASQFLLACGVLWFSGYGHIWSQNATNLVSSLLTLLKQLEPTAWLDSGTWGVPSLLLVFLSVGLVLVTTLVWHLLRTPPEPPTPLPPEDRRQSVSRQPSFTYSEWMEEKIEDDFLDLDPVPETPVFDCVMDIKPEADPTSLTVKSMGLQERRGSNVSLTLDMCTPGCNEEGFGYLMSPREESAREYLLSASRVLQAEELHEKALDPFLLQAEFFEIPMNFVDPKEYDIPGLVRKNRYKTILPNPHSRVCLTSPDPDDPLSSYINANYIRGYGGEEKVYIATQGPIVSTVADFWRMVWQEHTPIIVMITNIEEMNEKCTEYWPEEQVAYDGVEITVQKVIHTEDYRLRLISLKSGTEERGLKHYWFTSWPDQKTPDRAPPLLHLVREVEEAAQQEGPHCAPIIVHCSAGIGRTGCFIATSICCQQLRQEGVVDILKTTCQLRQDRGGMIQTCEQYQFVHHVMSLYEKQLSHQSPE
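System: STEP phosphatase, cell-free reaction; Buffer or medium: Bis-Tris pH 6.0 buffer with DTT, detergent; Incubation: 20 min at room temperature, dark; Measured by: fluorescence, 480/540 nm.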
DNMT1 block = blocks human DNA methyltransferase DNMT1 | inhibition (reported as % activation of signal), % at 10 µM | P26358 | DNMT1 molecular beacon, Hinp1I cleavage, fluorescence | 360,000 tested, 0.83% active; in the data active = inhibition above about 50%
Scp-1 inhibitor = inhibitors of human Scp-1 phosphatase. Q9GZU7. Recombinant Scp1, phosphopeptide, malachite green phosphate absorbance. inhibition, % at 20 µM. 340,000 tested, 0.88% active. AID 493091;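 active = inhibition above about 50% at 20 µM, limit read from the data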;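 note: plate controls were DMSO wells with enzyme for no effect and wells lacking enzyme for full effect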
Target sequence (Q9GZU7 76-261 limits assumed): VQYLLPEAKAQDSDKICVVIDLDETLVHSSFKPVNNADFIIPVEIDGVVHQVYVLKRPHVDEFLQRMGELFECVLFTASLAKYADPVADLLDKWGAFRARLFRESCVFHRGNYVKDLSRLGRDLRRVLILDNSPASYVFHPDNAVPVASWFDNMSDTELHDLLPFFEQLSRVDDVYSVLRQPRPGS
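Test system: SCP-1 phosphatase catalytic domain, residues 76-261 | Compound dosing: One concentration, 20 µM, with 1.0% DMSO | Schedule: 45 min room-temperature reaction, 5 min colour, 30 min stabiliser | Detection: Absorbance at 630 nm | Read-out basis: % inhibition of SCP-1 phosphate liberation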
HKDC1 inhibitor = HKDC1 (human) hexokinase inhibition | Q2TB90 | recombinant HKDC1, G6PDH/diaphorase resazurin coupled fluorescence | inhibition, % at 20 µM | 340,000 tested, 0.16% active | AID 493160;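 active = inhibition above about 35% when tested at 20 µM, limit read from the data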;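 note: plate controls were DMSO wells with enzyme for no effect and DMSO wells lacking enzyme for full effect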
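Test system: Recombinant HKDC1 (HK5) hexokinase enzyme, produced in-house | Input: HKDC1 at 5 µg/mL | Buffer or medium: Tris pH 8.0 buffer with MgCl2, Tween-20, BSA, BME | Schedule: 90 min reaction incubation at room temperature, dark | Technique: Resazurin-to-resorufin fluorescence via G6PDH and diaphorase coupling, 525/613 nm | Controls: DMSO wells with and without enzyme mix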
LMPTP block = LMPTP (human) inhibition; recombinant LMPTP-A, OMFP fluorogenic substrate, fluorescence intensity; 360,000 tested, 0.22% active; inhibition, % at 20 µM; P24666;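 active = compounds that cut the enzyme signal by at least half of the control window in the single-dose screen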;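 note: plate controls were DMSO wells with enzyme plus substrate for no effect and substrate without enzyme for full effect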
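Test system: LMPTP-A, protein tyrosine phosphatase of low molecular weight; Input: 0.625 nM enzyme; Incubation: 50 min dark incubation at room temperature; Signal: endpoint fluorescence intensity from OMFP dephosphorylation; Read-out basis: % inhibition versus control wells.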
Scp1 confirm = Scp-1 (human) inhibition, single-dose confirmed; shares compounds with Scp-1 inhibitor; recombinant SCP-1 catalytic domain, phosphate release, malachite green absorbance; inhibition, % at 20 µM; 2,500 tested, 61% active; AID 540281;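 note: plate controls were DMSO with enzyme for no effect and buffer wells lacking enzyme for full effect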
MG interference = interferes with malachite green readout, flagging false Scp-1 hits; shares compounds with Scp-1 inhibitor; Colorimetric interference counterscreen, malachite green absorbance 630 nm; apparent inhibition (interference), % at 20 µM; 2,500 tested, under 10 active; AID 540313;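 note: compounds added after enzyme reaction finished so only phosphate colour detection is probed; plate controls were DMSO wells with completed Scp-1 reaction for no effect and substrate wells lacking enzyme for full effect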
Scp1 DSF = validation of human Scp-1 inhibitors by thermal shift binding. shares compounds with Scp-1 inhibitor. Recombinant SCP1, Sypro Orange thermal shift Tm. thermal shift relative to vanadate control, % at 40 µM. 1,500 tested, 25% active. AID 540329;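 active = substances whose mean melting-temperature shift, as a percentage of the reference inhibitor's shift, reaches about 5.3%, limit read from the data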;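 note: 0% = Tm of DMSO wells and 100% = Tm with sodium orthovanadate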
* marks the source's active call; other numbers are inactive results; · = not tested or not shown.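 Rule for the calls, unless noted: active = inhibition of at least 30% at 20 µM; inactive = the rest.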

SMILES	SUMO1-SIM PPI	STEP block	DNMT1 block	Scp-1 inhibitor	HKDC1 inhibitor	LMPTP block	Scp1 confirm	MG interference	others
Cc1ccc(S(=O)(=O)N2C[C@H]3[C@H]4C(=O)N(c5ccccc5)C(=O)[C@H]4C[C@H](OC(=O)NC4CC4)[C@@]3(O)C2)cc1	-0.7	-1.8	0.5	·	·	-0.9	·	·
CCOc1ccc(Nc2ccc(N)c(S(=O)(=O)O)c2)cc1	37.3*	81.2*	86.8*	84.4*	10.0	74.2*	65.7*	-13.4	Scp1 DSF=19.7*
CC(=O)c1c(C)[nH]c(C(=O)OCC(=O)N2c3ccccc3NC(=O)C2(C)C)c1C	-0.2	-1.0	-3.2	1.7	-10.5	-2.4	·	·
COc1cccc(-c2oc3c(c2C(=O)OCCN2CCCCC2)C(O)CCC3)c1 (stereo not drawn)	0.2	·	·	·	·	0.1	·	·
Cc1ccc(SCC(=O)Nc2ccc(-c3nnc(-c4ccco4)o3)cc2)cc1	1.6	13.3	15.6	70.1*	7.4	30.4	77.0*	-6.8	Scp1 DSF=-21.3
Cc1ccsc1CNC(=O)c1c(-c2ccccc2)noc1C	1.1	2.6	4.0	-3.6	-3.1	-0.3	·	·
O=C(CC1Oc2ccccc2NC1=O)NCCCN1CCCC1=O (stereo not drawn)	4.1	-1.8	1.4	-12.2	-7.0	3.1	-12.9	-13.7
O=C(CSc1nc2ccccc2c(=O)n1-c1ccccc1)NC(=O)CN1CCCC1=O	6.7	19.9	31.2	58.0*	-3.5	4.2	38.8*	-10.1	Scp1 DSF=-13.8
COc1cc(OC)cc(C(=O)NNC(=O)CCc2ccccc2)c1	2.6	0.4	0.2	-6.1	-10.1	-1.2	·	·
O=C(NCCN1CCN(C(=O)c2ccc([N+](=O)[O-])cc2)CC1)C(=O)NCc1ccccc1	-29.6	2.0	2.4	-2.2	-1.9	-0.6	·	·
CC(C)CCN1CC(C(=O)NCc2ccc(F)cc2)CC1=O (stereo not drawn)	2.0	-1.2	-3.2	-5.2	-10.2	-1.1	·	·
O=C(NCC1CCCO1)c1ccc([N+](=O)[O-])o1 (stereo not drawn)	-42.4	-0.1	0.4	63.4*	2.2	-1.3	-26.4	-18.4
Cc1cccc(OCCOCCN2CCOCC2)c1C	2.5	1.6	1.7	51.0*	-7.3	-0.2	-15.7	-13.4
NNC(=O)Cn1c(-c2ccccc2)cc(=O)n2ncnc12	2.3	-0.9	2.5	69.2*	-4.0	-1.8	-6.2	-4.6
Cc1ccc(N=C2NC(=O)/C(=C\c3ccco3)S2)cc1	-6.6	-4.8	45.5	7.1	-7.8	2.0	·	·
O=C(O)CSc1ncnc2sc(-c3ccccc3)cc12	-12.3	-2.8	-0.6	-0.3	-0.1	-0.1	·	·
NC(=O)c1cc(-c2ccccc2)nc(N2CCOCC2)n1	2.5	-1.5	4.7	-4.6	2.8	-0.1	·	·
CSc1ccc(C(=S)N2CCCC2)cc1	2.9	9.0	-2.4	8.9	-3.2	-2.9	·	·
Cc1cccc(OC(C)C(=O)Nc2ccccc2C(=O)N2CCCCC2)c1 (stereo not drawn)	2.0	-2.3	1.1	-1.6	-2.2	-0.4	·	·
CC(=O)C(Cc1ccc(Cl)nc1)Cc1ccc(Cl)nc1	0.7	-1.0	1.0	69.3*	-5.6	-0.7	-6.5	-12.6
Cc1ccccc1NC(=S)NCc1ccc2c(c1)cc(C)n2C	0.8	-2.4	-4.4	-5.8	-4.1	2.3	·	·
CC1(C)OC(=O)C2=C(C[C@@H](CCc3ccccc3)O[C@H]2C2CCCC2)O1	-3.3	·	·	·	·	2.2	·	·
COc1ccc(N2CC(C(=O)Nc3nc4ccc(F)cc4s3)CC2=O)c(OC)c1 (stereo not drawn)	2.6	0.6	-5.1	-4.5	-6.2	-0.2	7.0	-7.3
COC(=O)CCC(=O)OC1(C)C(=O)C2=CN(CCc3ccccn3)C(c3ccc(OC)cc3)=CC2=C(Br)C1=O (stereo not drawn)	-13.2	-0.7	-4.5	1.6	32.8	16.1	·	·
O=C(c1nc2ccc(Cl)cn2c1CN1CCCC1)N1CCc2ccccc2C1	7.6	-1.4	14.3	52.3*	0.9	8.0	35.7*	-3.0	Scp1 DSF=5.0
SMILES	SUMO1-SIM PPI	STEP block	DNMT1 block	Scp-1 inhibitor	HKDC1 inhibitor	LMPTP block	Scp1 confirm	MG interference	others
C[n+]1cccc(C(=O)NCC2CCCO2)c1 (stereo not drawn)	3.9	-0.9	-3.5	59.9*	-0.3	-3.2	-8.7	-17.8
CCCCN1C(=O)C(NC(C)=O)c2cc(Br)ccc21 (stereo not drawn)	-1.8	-1.0	-4.5	-9.3	-3.1	0.3	·	·
O=C(NCC1CCCO1)c1cc(-c2ccncc2)nc2ccccc12 (stereo not drawn)	-13.8	1.2	0.5	4.4	-6.2	0.0	·	·
COc1cc2oc(=O)cc(-c3ccc(-c4ccc(N(C)C)cc4)cc3)c2c(OC)c1OC	-16.8	3.7	-8.2	3.7	0.9	3.8	·	·
Cc1c(/C(O)=C2/C(=O)C(=O)N(CCN3CCOCC3)C2c2cccs2)cnn1-c1ccccc1 (stereo not drawn)	-8.3	4.3	2.6	48.2	-1.6	-2.8	-27.9	-19.9
COc1ccc(NC(=O)N(C)C[C@H]2Oc3ccc(NS(=O)(=O)c4c(C)noc4C)cc3C(=O)N([C@H](C)CO)C[C@@H]2C)cc1	1.9	-2.4	11.6	58.2*	-1.8	-0.8	10.3	-16.7
Cc1ccc(C)c(NC(=O)CN(C)C(=O)c2cc(-c3cccs3)nn2-c2ccccc2)c1	1.2	1.3	-4.2	56.4*	-1.9	2.7	-9.0	-8.5
O=c1c2ccccc2oc2nc(-c3ccco3)n(Cc3ccccc3)c(=O)c12	-17.5	1.5	8.2	50.1*	-0.7	2.1	55.7*	-0.8	Scp1 DSF=-0.7
O=C(CCNC(=O)c1ccc([N+](=O)[O-])cc1)Nc1ccc(F)cc1	-27.2	-2.1	-0.6	-4.5	-4.5	-1.2	·	·
COc1ccc(N=Cc2c(O)ccc3ccccc23)cc1	-18.1	1.6	-7.7	-6.0	17.2	2.2	·	·
CCOc1cc(/C=N/N=C2/NC(=O)C(CC(=O)O)S2)ccc1OCc1ccccc1Cl (stereo not drawn)	-3.2	7.7	1.2	75.2*	1.0	0.9	63.9*	-16.7	Scp1 DSF=-16.8
